For 23 compounds, inhibition, IC50 and Activity results are on record in ChEMBL document CHEMBL1138047, “Synthesis and biological evaluation of 2-amino-3-(3',4',5'-trimethoxybenzoyl)-5-aryl thiophenes as a new class of potent antitubulin agents” (J Med Chem, 2006).

Each structure is given as a SMILES string. Activity calls are given as the source filed them. No cut-off for these calls is given here.

The subject of one assay is Tubulin (Bos taurus). The experiment in a line: Inhibition of [3H]colchicine binding to tubulin at 1 uM.
The next assay has as its system L1210. Put plainly: Antiproliferative activity against mouse L1210 cell line. The assay is classed as functional, cell-based. The method, boiled down: (§1)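 Exponentially growing cells in RPMI 1640 with 10% fetal calf serum, 2 mM L-glutamine, […], penicillin/streptomycin were exposed to increasing drug concentrations (DMSO stock 1 mg/mL, final DMSO ≤0.01%, matched DMSO controls). Cells counted by Coulter counter after 48 h. IC50 = concentration giving 50% inhibition versus untreated controls. Duplicate cultures per concentration, ≥3 independent experiments, mean ± SE.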

For assay [1], the system named is K562. The experiment in a line: Antiproliferative activity against human K562 cell line. The assay is classed as functional, cell-based. The method, boiled down:
as §1

The target in another assay is Tubulin (Bos taurus, UniProt Q6B856+Q862L2+Q862F3). Put plainly: Inhibition of tubulin polymerization in bovine brain by tubulin assembly assay. The method, boiled down: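 Purified bovine brain tubulin (10 µM) in glutamate buffer was preincubated with a concentration range of compound at 30 °C, then cooled to 0 °C. GTP was added, the mixture rewarmed to 30 °C and assembly followed by turbidity.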

The test system of assay [2] is K562. Put plainly: Induction of apoptosis in K562 cell line. The assay is classed as functional, Homo sapiens.
The test system of assay [3] is K562. Put plainly: Cell cycle arrest in K562 cells at sub-G1 phase cell. The assay is classed as functional, cell-based. The conditions noted are these: Homo sapiens. The method, boiled down: (§2)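 K562 cells cultured with compound at 3 or 10 nM, or at levels giving 50% and 75% growth inhibition, versus untreated cells. Cells (1 × 10⁶) stained with propidium iodide for 30 min. Sub-G1 (DNA-breakage) fraction measured by flow cytometry.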

Assay [4] concerns K562. Put plainly: Cell cycle arrest in K562 cells at sub-G1 phase cell at 3 nM. The assay is classed as functional, cell-based. To be noted: Homo sapiens. The method, boiled down:
as §2

The test system of assay [5] is K562. Put plainly: Cell cycle arrest in K562 cells at sub-G1 phase cell at 10 nM. The assay is classed as functional, cell-based. The conditions noted are these: Homo sapiens. The method, boiled down: as §2
The subject of assay [6] is K562. Put plainly: Cell cycle arrest in K562 cells at G2/M phase. The assay is classed as functional, cell-based. The conditions noted are these: Homo sapiens. The method, boiled down:
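K562 cells cultured 24 h with compound at concentrations giving 25%, 50% and 75% growth inhibition, or without compound. Cells (1 × 10⁶) stained with propidium iodide for 30 min and analysed by flow cytometry for G1, S, G2/M and sub-G1 fractions. DMSO vehicle.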

As to `COc1ccc(-c2cc(C(=O)c3cc(OC)c(OC)c(OC)c3)c(N)s2)cc1`, the inhibition (usually the percentage by which the read-out fell short of the control) in the assay with Tubulin (Bos taurus) was 64%. In addition, the IC50 – broadly, the point on the concentration scale where inhibition reaches its midpoint – is 6.52 nM in the assay on L1210, 4.47 nM with K562 [1] and 1700 nM against Tubulin.

Take `COc1cc(C(=O)c2cc(-c3ccc(OC)c(OC)c3OC)sc2N)cc(OC)c1OC`: the IC50 was determined as 1650 nM in the assay on L1210 and 1100 nM with K562 [1].

Consider `CCc1cc(C(=O)c2cc(OC)c(OC)c(OC)c2)c(N)s1`, for which the figures for the IC50 in the assay with L1210 and in the assay on K562 [1] were greater than 10000 nM and 9000 nM, respectively.

As to `COc1cc(C(=O)c2ccsc2N)cc(OC)c1OC`, the IC50 in the assay with L1210 came to 3150 nM; with K562 [1] it was 1270 nM.

Consider `COc1cc(C(=O)c2c(C)csc2N)cc(OC)c1OC`, for which the results for the IC50 with L1210 and with K562 [1] were 262 nM and 219 nM, respectively.

`COc1cc(C(=O)c2cc(Br)sc2N)cc(OC)c1OC`: the IC50 in the assay with L1210 worked out at 4250 nM; with K562 [1], 1680 nM.

For the compound `COc1ccc(C(=O)c2cc(-c3ccccc3)sc2N)cc1`, the IC50 with L1210 is greater than 10000 nM; with K562 [1], 4670 nM.

Take `COc1cc(C(=O)c2c(-c3ccccc3)csc2N)cc(OC)c1OC`: the IC50 in the assay on L1210 and in the assay on K562 [1] was greater than 10000 nM in each case.

`COc1cc(C(=O)c2c(N)sc(-c3ccccc3)c2C)cc(OC)c1OC`: the inhibition with Tubulin (Bos taurus) is 37%. Further, the IC50 in the assay with L1210 was determined as 18.2 nM; in the assay on K562 [1], 6.42 nM; at Tubulin it was 2200 nM.

For `COc1cc(C(=O)c2cc(-c3ccccc3)sc2N)cc(OC)c1OC`, the Activity in the assay with K562 [2] is recorded as 87.5%. In addition, the inhibition in the assay with Tubulin (Bos taurus) came to 60%. Further, the result with K562 [3], with K562 [4] and in the assay on K562 [5] was Active. The half-inhibitory concentration (IC50) is 2.52 nM with L1210, 3.75 nM in the assay with K562 [1] and 1900 nM on Tubulin.

As for `COc1cc(C(=O)c2cc(I)sc2N)cc(OC)c1OC`, the IC50 in the assay on L1210 is 1150 nM; with K562 [1], 342 nM.

`CCCCCc1cc(C(=O)c2cc(OC)c(OC)c(OC)c2)c(N)s1`: the half-maximal inhibitory concentration (IC50) stood at 1320 nM in the assay with L1210 and 1490 nM in the assay on K562 [1].

Regarding `COc1cc(C(=O)c2c(N)sc(C)c2C)cc(OC)c1OC`, the IC50 in the assay on L1210 is 3900 nM; with K562 [1] it was 790 nM.

Consider `COc1cc(C(=O)c2cc(-c3ccc(C(F)(F)F)cc3)sc2N)cc(OC)c1OC`, for which the IC50 in the assay on L1210 was found to be 73.7 nM; in the assay with K562 [1], 70.3 nM.

`COc1ccc(/C=C\c2cc(OC)c(OC)c(OC)c2)cc1O` [COMBRETASTATIN A4]: the IC50 in the assay with L1210 was found to be 8.3 nM; in the assay on K562 [1], 3.6 nM.

Consider `COc1cc(C(=O)c2cc(-c3ccc(Cl)cc3)sc2N)cc(OC)c1OC`, for which the inhibition with Tubulin (Bos taurus) came out at 68%. Also, the IC50 in the assay with L1210 is 6.96 nM; in the assay on K562 [1], 14.7 nM; at Tubulin, 980 nM.

Consider `COc1cccc(-c2cc(C(=O)c3cc(OC)c(OC)c(OC)c3)c(N)s2)c1`, for which the inhibition in the assay with Tubulin (Bos taurus) stood at 58%. Also, the IC50 in the assay with L1210 was 20.8 nM; in the assay on K562 [1] it was 10.1 nM; on Tubulin, 1700 nM.

Turning to `COc1cc(C(=O)c2c(N)sc(-c3ccccc3)c2-c2ccccc2)cc(OC)c1OC`, the half-maximal inhibitory concentration (IC50) in the assay with L1210 worked out at 6950 nM; in the assay with K562 [1], 8500 nM.

On to `COc1ccc(C(=O)c2cc(-c3ccccc3)sc2N)cc1OC`, for which the IC50 came to 537 nM in the assay with L1210 and 85.5 nM in the assay with K562 [1].

For `COc1cc(C(=O)c2cc(-c3ccc(Cl)c(Cl)c3)sc2N)cc(OC)c1OC`, the IC50 was found to be 337 nM in the assay on L1210 and 362 nM in the assay with K562 [1].

As for `COc1cc(C(=O)c2cc(-c3ccc(F)cc3)sc2N)cc(OC)c1OC`, the Activity was 64.5% in the assay on K562 [2] and “Dose-dependent effect” with K562 [6]. In addition, the inhibition with Tubulin (Bos taurus) worked out at 82%. Further, the result in the assay with K562 [3] was Active. For the same compound, the values for the half-maximal inhibitory concentration (IC50) in the assay with L1210, with K562 [1] and at Tubulin were 2.15 nM, 2.82 nM and 1100 nM, respectively.

Consider `COc1cc(C(=O)c2cc(-c3ccc(C)cc3)sc2N)cc(OC)c1OC`, for which the Activity with K562 [2] is on record as 20.5%. For the same compound, in the assay with Tubulin (Bos taurus), the inhibition stood at 71%. Besides, the outcome in the assay on K562 [3] was Active. Further, the 50% inhibitory concentration (IC50) was determined as 3.52 nM with L1210, 4.72 nM in the assay with K562 [1] and 1100 nM at Tubulin.

`COc1ccccc1-c1cc(C(=O)c2cc(OC)c(OC)c(OC)c2)c(N)s1`: the figures for the IC50 in the assay with L1210 and in the assay with K562 [1] were 9 nM and 7.75 nM, respectively.
